Sampled rows, rich in hits. Any-hit rate of the full collection: about 2%.
XiGFP reactiv = X-chromosome reactivation activator. XiGFP mouse fibroblasts, % GFP-positive cells imaging, 3 d; cells co-treated with 5-aza-dC sensitizer; scaled so ellipticine positive control = 100%. activation, % at 7.58 µM. hit rate 0.055% among 360,000;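 active = mean normalized replicate activation at least 10% and every replicate at or above 10%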;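 note: 0% = median of on-plate neutral control wells and 100% = ellipticine 6 µM median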
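Assay system: SV40-immortalized XiGFP fibroblast cells, line 68-5-11; buffer or medium: DMEM plus 5-aza-dC sensitizer; compound: one concentration, pinned; timing: compounds 3 days, fix/stain 15 min at room temperature; benchmarks: positive control ellipticine, 6 µM final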
SR-BI DiI-HDL act = enhances SR-BI lipid uptake from DiI-HDL | CHO ldlA[mSR-BI] cells, DiI-HDL uptake fluorescence, 3 h; 100 = double the neutral-control signal | activation, % at 12.5 µM | hit rate 0.096% among 320,000 | AID 504775;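 active = mean replicate activation of at least 60% and every replicate at or above 60%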;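 note: 0% = median plate neutral-control signal and 100% = twice that signal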
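Test system: SR-BI-overexpressing, LDLR-lacking CHO cells; Medium: Ham's F12 with 0.5% BSA, HEPES 25 mM, pH 7.4; Schedule: 3 h, 37 °C; Technique: bottom-read fluorescence, 550/595 nm.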
SR-BI DiI inh = mouse SR-BI HDL lipid transfer inhibition; Q61009; ldlA[mSR-BI] CHO cells, DiI-HDL uptake fluorescence, 3 h; inhibition, % at 12.5 µM; hit rate 0.96% among 320,000; AID 488896;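 active = mean replicate inhibition of at least 70% and a set share of replicates each scoring 70 or more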;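 note: 0% = median of neutral control wells and 100% = median of positive control wells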
HGIII-sPLA2 inh = Blocks human group III sPLA2 activity; QFRET BODIPY PC-A2 liposome hydrolysis, fluorescence; inhibition, % at 12.2 µM; hit rate 0.56% among 370,000;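 active = inhibition above mean plus 3 SD of compounds lying within the high and low control bounds, cut at about 19% in these data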;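 note: 0% = median of test compound wells and 100% = no enzyme DMSO wells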
Target sequence (Q9NZ20 whole entry, looked up): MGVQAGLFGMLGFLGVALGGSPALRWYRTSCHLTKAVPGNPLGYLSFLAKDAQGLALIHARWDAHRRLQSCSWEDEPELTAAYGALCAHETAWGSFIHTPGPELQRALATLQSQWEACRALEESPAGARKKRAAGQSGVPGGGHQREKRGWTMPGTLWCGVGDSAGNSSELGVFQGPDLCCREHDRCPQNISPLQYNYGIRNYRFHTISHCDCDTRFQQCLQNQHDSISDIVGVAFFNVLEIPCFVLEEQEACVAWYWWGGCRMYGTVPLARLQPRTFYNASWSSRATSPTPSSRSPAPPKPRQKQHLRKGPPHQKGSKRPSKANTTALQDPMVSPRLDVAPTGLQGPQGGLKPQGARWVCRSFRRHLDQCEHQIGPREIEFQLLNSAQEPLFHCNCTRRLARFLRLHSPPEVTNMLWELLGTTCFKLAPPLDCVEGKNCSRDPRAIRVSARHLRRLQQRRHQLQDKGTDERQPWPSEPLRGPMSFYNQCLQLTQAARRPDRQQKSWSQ
NSD2 HMT inh = inhibitors of human histone methyltransferase NSD2 | NSD2 peptide methylation, AlphaScreen, 120 min | hit rate 0.54% among 310,000 | inhibition, % at 12.5 µM | O96028 | AID 743445; in the data active = inhibition above about 50%
ARNT-TACC3 inh = disruptors of human ARNT/TACC3 interaction | Q9Y6A5 | AlphaScreen His-ARNT PAS-B/GST-TACC3 binding, luminescence; TACC3 fragment carries E629A point mutation | inhibition, % at 9.99 µM | hit rate 0.66% among 390,000 | AID 623870;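 active = mean inhibition of replicates at least 50% and at least half of replicates each reaching 50%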;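 note: 0% = complete ARNT plus TACC3 wells and 100% = ARNT alone without TACC3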
Alpha artifact = interferes with AlphaScreen signal, flagging NSD2 false positives; AlphaScreen artifact counterscreen, preloaded methylated H4 peptide; shares compounds with NSD2 HMT inh; AC35, µM (series often up to 10 µM), inactives show at the highest dose activity change, negative = signal loss; hit rate 9.4% among 1,500; AID 1053174; call rule not given here
Starred values were filed as active, the others as inactive; / = no result given.

SMILES	XiGFP reactiv	SR-BI DiI-HDL act	SR-BI DiI inh	HGIII-sPLA2 inh	NSD2 HMT inh	ARNT-TACC3 inh	Alpha artifact
CC(=O)N1Cc2cc(C(=O)NCC(F)(F)F)nc(-c3cccc(-c4cncnc4)c3)c2[C@@H]1CCO	0	/	/	/	/	/	/
COC(=O)c1ccc(-c2ccc(C(c3c(C)[nH][nH]c3=O)c3c(C)[nH][nH]c3=O)o2)cc1	0	-9	9	-27	53*	35	-1%
CC(=O)c1cccc(NC(=O)c2csc(-n3nc(C)cc3C(F)(F)F)n2)c1	/	-1	1	0	125*	/	1%
CC1CCCC(NC(=O)CCNC(=O)c2ccc([N+](=O)[O-])cc2)C1C (configuration not stated)	0	8	-8	13	-2	-2	/
C[C@@H]1CN([C@@H](C)CO)C(=O)c2cc(C#CC3CC3)cnc2O[C@@H]1CN(C)C(=O)c1ccc(F)cc1	0	/	/	/	/	-2	/
O=C(NNC(=S)Nc1ccccc1)c1ccco1	/	12	-12	16	119*	3	-3%
CCOc1cc(/C=N/NC(=O)c2ccc(CN3CCOCC3)cc2)ccc1OC	0	-48	48	-1	-4	/	/
CCOc1cc(/C=C2\C(=O)NN(c3ccccc3)C2=O)cc([N+](=O)[O-])c1O	0	4	-4	-8	111*	9	-10%
Nc1c(Cl)cc(NC(=O)c2ccccc2C(=O)O)cc1Br	0	18	-18	5	1	-8	/
Nc1ncnc(NCc2ccccc2)c1[N+](=O)[O-]	0	28	-28	6	53*	/	-1%
O=C(C[C@H]1C=C[C@@H](NC(=O)c2ccccn2)[C@@H](CO)O1)NCc1cccc(F)c1	0	/	/	/	/	1	/
COc1ccc(/C=N/NC2=NS(=O)(=O)c3ccccc32)cc1	0	7	-7	-6	0	-1	/
Cc1cccc(C)c1-n1nnnc1C1(C)Cn2nccc2C(=O)N1Cc1ccc(F)cc1 (configuration not stated)	/	/	/	0	/	/	/

Screens as filed in PubChem.
